# LEDGF integ inh: blocks HIV-1 LEDGF/p75-dependent DNA integration; TR-FRET IN-LEDGF/p75 DNA integration, Eu/Cy5; AID 743269; inhibition, % at 3.7 µM; 0.64% of 370,000 active;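 active means inhibition above the screen-wide mean plus 3 SD, cut at about 13% in these data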;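 further: signal is the Cy5 over europium emission ratio at 671 and 618 nm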
# MBD2 DNA inh: MBD2-methylated oligo binding inhibition | Q9UBB5 | TR-FRET, MBD2 binding to methylated oligonucleotide | inhibition, % at 4.4 µM | 0.31% of 370,000 active; in the data active means inhibition above about 13%
# DDE Tn7 FP inh: inhibitors of Tn7 peptide binding to human fibrin DD(E); inhibition, % at 8.3 µM; FP displacement of FITC-Tn7 peptide from fibrin DD(E); 0% = median of compound wells per plate; 0.13% of 370,000 active; AID 720508;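 active means inhibition above the mean of compounds falling within the control limits plus 3 SD of them, cut at about 14% in these data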
# Target sequence (P02675 whole entry, looked up): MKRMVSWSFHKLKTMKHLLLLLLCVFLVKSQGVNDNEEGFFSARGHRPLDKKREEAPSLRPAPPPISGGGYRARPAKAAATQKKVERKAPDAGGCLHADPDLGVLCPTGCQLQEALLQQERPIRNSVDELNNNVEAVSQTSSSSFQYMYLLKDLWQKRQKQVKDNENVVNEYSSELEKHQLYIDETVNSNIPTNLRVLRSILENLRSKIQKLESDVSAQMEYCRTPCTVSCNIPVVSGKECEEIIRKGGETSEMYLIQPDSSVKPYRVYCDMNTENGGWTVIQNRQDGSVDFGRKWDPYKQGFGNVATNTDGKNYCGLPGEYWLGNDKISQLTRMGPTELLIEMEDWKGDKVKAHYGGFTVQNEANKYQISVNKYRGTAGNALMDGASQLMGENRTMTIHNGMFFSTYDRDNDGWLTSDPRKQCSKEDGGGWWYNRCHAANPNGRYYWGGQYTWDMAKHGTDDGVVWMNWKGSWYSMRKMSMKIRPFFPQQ
#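 Assay system: Human clot-derived fibrin DD(E) complex | Buffer or medium: Tris/NaCl/CaCl2 buffer, pH 7.8 | Repeats: One replicate per compound | Benchmarks: Aha-Tn7 high control | Measure: % inhibition scaled between sample-field median and high-control FP | Schedule: 10 min plus 3 h, room temperature | Signal: Fluorescence polarization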
# UHRF1 MBD2 ctr: blocks human UHRF1 binding to methylated DNA; Q96T88; UHRF1 binding to methylated oligo, TR-FRET; inhibition, % at 4.4 µM; 0.75% of 370,000 active; AID 687016; in the data active means inhibition above about 21%;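 further: UHRF1 SRA domain binding a hemimethylated CpG hairpin DNA probe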
# DDE Tn6 FP inh: inhibitors of Tn6 peptide binding to human fibrin DD(E); Fibrin DD(E) TRITC-Tn6 fluorescence polarization displacement; inhibition, % at 8.3 µM; 0.21% of 370,000 active; AID 720509;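 active means inhibition above a per-campaign cutoff: mean of compounds within control limits plus 3 SD, cut at about 15% in these data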
# TDP2 inh: TDP2 (human) inhibition, absorbance primary screen | recombinant TDP2, T5PNP hydrolysis, p-nitrophenol absorbance 415 nm | 0.34% of 370,000 active | inhibition, % at 12.8 µM;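 active means inhibition above the mean of all tested compounds plus 3 SD, set per campaign, cut at about 25% in these data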
#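 System – recombinant human TDP2 · Quantity – TDP2 enzyme at 120 nM final · Doses – single concentration, 12.8 µM nominal, with 1% DMSO · Incubation – 2 h at 37 °C · Measured by – epi absorbance of p-nitrophenol freed from T5PNP by hydrolysis · Read-out – % inhibition relative to enzyme-containing and enzyme-free wells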
# Hits are given with their value; i = inactive. Only some compounds are listed: those with a hit (about 1.9% of all), similar ones and a draw of the others.
SMILES,LEDGF integ inh,MBD2 DNA inh,DDE Tn7 FP inh,UHRF1 MBD2 ctr,DDE Tn6 FP inh,TDP2 inh
COc1ccc(OC)c(NC(=O)c2ccccc2N(Cc2ccccc2)C(=O)C(C)Cl)c1 (centres undefined),i,i,i,i,i,i
O=C(N[C@H](C(=O)N1CCC[C@H]1C(=O)NCc1ccccc1)c1ccccc1)c1ccc(Cl)cc1Cl,i,i,i,i,i,i
O=C(O)c1ccc(S(=O)(=O)N(CCc2ccccc2)Cc2ccc(Cl)cc2)cc1,i,i,i,i,i,i
COc1cccc(NC(=O)c2cccc(C)c2[N+](=O)[O-])c1,i,i,i,62,i,i
CCOC(=O)C1=C(COC(=O)COc2ccc(C(C)=O)cc2)NC(=O)NC1C (centres undefined),i,i,i,i,i,i
COc1ccccc1CNC(=O)c1ccc(-c2ccccc2)cc1,i,i,i,26,i,i
C[C@]12Cc3ccccc3C1CC1=N[C@@H](C3CCCCC3)O[C@@]13C[C@@H]2C(=O)N3C1CCN(Cc2ccccc2)CC1 (some centres undefined),i,i,i,i,i,i
COCC1CCCCN1C(=O)c1cccc(OC2CCN(S(C)(=O)=O)CC2)c1 (centres undefined),i,i,i,31,i,i
CCOc1ccc2ccccc2c1CNCCc1ccc(S(N)(=O)=O)cc1,i,i,i,45,i,i
CC(=O)NS(=O)(=O)c1cccnc1Nc1cccc(Cl)c1C,i,i,i,i,i,i
Cc1cc2c(NC(=O)Nc3ccccc3)cccc2nn1,i,i,i,i,i,i
Cc1ccc(CNC(=O)c2ccc(S(=O)(=O)N3CCCCCC3)cc2)cc1,i,i,i,i,i,i
CCN(CC)S(=O)(=O)c1ccc(Cl)c(C(=O)Nc2cc(C)nn2-c2ccccc2)c1,i,i,i,65,i,i
COc1ccccc1NC(=O)Cc1nnc(SCC(=O)Nc2ccc(F)cc2F)n1C,i,i,i,i,i,i
CN(C(=S)NC(=O)C12CC3CC(CC(C3)C1)C2)c1ccc(O)cc1,15,i,i,i,i,i
O=C1c2c(O)cccc2Cc2cccc(O)c21,i,i,i,i,i,i
Cc1ccc(C)c(S(=O)(=O)Nc2ccc3oc(C)c(C(=O)O)c3c2)c1,i,i,i,24,i,i
CCOC(=O)c1c(NC(=O)c2ccc(S(=O)(=O)N3CCOCC3)cc2)sc2c1CCN(C)C2,i,14.6,i,i,i,i
OC(COC(c1ccccc1)c1ccccc1)CN1CCN(c2ccccn2)CC1 (centres undefined),i,i,i,23,i,i
O=S1(=O)c2ccccc2OC(COCc2ccccc2)CN1C1CC1 (centres undefined),i,i,i,26,i,i
CO[C@@]1(NC(=O)CSCC#N)C(=O)N2C(C(=O)O)=C(CSc3nnnn3C)CS[C@@H]21,i,i,i,44,i,i
N=C1/C(=C/c2ccc(-c3cccc(C(=O)O)c3)o2)C(=O)N=C2SC=C(c3ccccc3)N12,24,i,i,i,i,i
COc1ccc(-c2ncn(CCC#N)c2[N+](=O)[O-])cc1,i,i,i,i,i,i
CN(C)C1=NC[C@H](Cc2ccccc2)N1CCCC1CCCC1,i,i,i,23,i,i
CC(C)(C)S(=O)N1Cc2cc(C(=O)NCc3ccc(Oc4ccccc4)cc3)nc(-c3cccc(-c4cc5ccccc5o4)c3)c2[C@H]1CCO (some centres undefined),i,i,i,i,17,i
SMILES,LEDGF integ inh,MBD2 DNA inh,DDE Tn7 FP inh,UHRF1 MBD2 ctr,DDE Tn6 FP inh,TDP2 inh
Cc1ccc(-n2nc3c(=O)n(CC(=O)NCc4ccc(C)o4)nc(C)c3c2C)cc1,i,i,i,i,i,i
O=C1CN(C(=O)NCC(=O)N[C@@H](Cc2ccccc2)C(=O)O)c2ccccc2N1,i,i,i,i,i,i
O=C(Cn1nnc2ccccc2c1=O)NCCc1ccc(Cl)cc1Cl,i,i,i,28,i,i
Cc1ccc(Cc2c(-c3ccc(Cl)cc3)nc3ccc(Br)cn23)cc1,i,i,i,21,i,i
Cc1ccccc1N(CC(=O)N1CCN(Cc2ccccc2)CC1)S(C)(=O)=O,i,i,i,21,i,i
CC1=C(C(=O)N(C)C)CC(CC(=O)NCCCN(C)C)C(=O)N1CCC1=CCCCC1 (centres undefined),i,i,i,21,i,i
COc1cccc(/C=C/C(=O)OCC(=O)NCCC2=CCCCC2)c1,i,i,i,37,i,i
Brc1ccc(-c2nc3ccc(Br)cn3c2Cc2ccccc2)cc1,i,i,i,21,i,i
Cc1ccc(S(=O)(=O)N2CCN(c3ncnc4scc(-c5ccccc5)c34)CC2)cc1,i,i,i,i,i,i
CCCN(CCC)C(=O)c1ccc2c(=O)n(Cc3ccco3)c(=S)[nH]c2c1,i,i,i,i,i,i
Cn1c2c(c(=O)n(C)c1=O)C(c1ccc(C(F)(F)F)cc1)CC(=O)N2 (centres undefined),i,i,i,31,i,i
CC1CCN(S(=O)(=O)c2ccc(C(=O)N3CCCC3C(=O)O)cc2)CC1 (centres undefined),i,i,i,57.5,i,i
Nc1[nH]c(C(=O)c2ccc(Br)cc2)c(-c2ccc(Cl)cc2[N+](=O)[O-])c1C(=O)NCCc1c[nH]c2ccccc12,i,i,i,i,i,i
CCN(CC)CC(C)OC(=O)COc1ccc(OC)cc1 (centres undefined),i,i,i,24,i,i
CS(=O)(=O)c1ccc(Cl)c(NC(=O)CN2CCN(C(=O)c3cccs3)CC2)c1,i,i,i,23,i,i
CC(C)N(Cc1ccccc1)C(=O)/C=C/c1ccccc1[N+](=O)[O-],i,i,i,28,i,i
Nc1[nH]c(C(=O)c2ccccc2)c(-c2ccccc2[N+](=O)[O-])c1C(=O)NCCc1c[nH]c2ccccc12,i,i,i,i,i,i
O=C1CCC[C@H]2C[C@H](NCc3ccc(Cl)c(C(F)(F)F)c3)CC[C@]23CCCN13,i,i,i,i,i,i
O=C(Nc1c(-c2ccccc2)[nH][nH]c1=O)c1cnccn1,i,i,i,i,i,i
Cc1c(C(=O)N(C)C)c2cc(Cl)ccc2n1O,i,i,i,i,i,i
C[C@@H]1CN([C@H](C)CO)S(=O)(=O)c2ccc(Br)cc2O[C@H]1CN(C)C(=O)C1CC1,i,i,i,21,i,i
CSc1ncccc1C(=O)OCc1ccc(C#N)cc1,i,i,i,i,i,i
Cc1ccc(S(=O)(=O)N2CCCCC2)cc1C(=O)N1CCCC1,i,i,i,i,i,i
C=CCn1cccc(C(=O)Nc2cc(OC)ccc2OC)c1=O,i,i,i,29,i,i

# Screening results from PubChem BioAssay.
